Measured values: ChEMBL document CHEMBL1134313, “Synthesis and biological evaluation of myoseverin derivatives: microtubule assembly inhibitors” (J Med Chem, 2001)

How the values were obtained:
Tubulin = Tubulin (Bos taurus, UniProt Q6B856+Q862L2+Q862F3); test: Inhibition of tubulin polymerization using bovine brain tubulin; assay type: functional
U-937 [1] = test: Growth inhibition of human U937 cells; assay type: functional
In short: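 Proliferating U937 human leukemic cells were exposed to the compounds. Potency is reported as GI50, the concentration giving 50% growth inhibition. Toxicity was checked separately at up to 100 µM, as LC50.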

U-937 [2] = test: Toxicity towards human U937 cells.; assay type: cell-based

SMILES	IC50 (Tubulin)	GI50 (U-937 [1])	LC50 (U-937 [2])
COc1ccc(CNc2nc(NCc3ccc(OC)cc3)c3[nH]cnc3n2)cc1	50 µM	18 µM	–
CCn1cnc2c(NCc3ccc(OC)cc3)nc(NCc3ccc(OC)cc3)nc21	25 µM	6 µM	–
COc1ccc(CNc2nc(NCc3ccc(OC)cc3)c3ncn(C4CCNCC4)c3n2)cc1	5 µM	6 µM	40 µM
COc1ccc(CNc2nc(NCc3ccc(OC)cc3)c3ncn(C4CCC(O)CC4)c3n2)cc1 (stereo unspecified)	3 µM	2 µM	–
COc1ccc(CNc2nc(NCc3ccc(OC)cc3)c3ncn(C4CCOC4)c3n2)cc1 (stereo unspecified)	5 µM	4 µM	–
COc1ccc(CNc2nc(NCc3ccc(OC)cc3)c3ncn(C(C)C)c3n2)cc1 [MYOSEVERIN]	8 µM	4 µM	–
COc1ccc(CNc2nc(NCc3ccc(OC)cc3)c3ncn(C4CCCCC4)c3n2)cc1	2 µM	0.2 µM	–

The remaining molecules from weak to strong by GI50 (U-937 [1]), led by results:

IC50 (Tubulin)	GI50 (U-937 [1])	SMILES	LC50 (U-937 [2])
25 µM	12 µM	COc1ccc(CNc2nc(NCc3ccc(OC)cc3)c3ncn(C)c3n2)cc1	–
5 µM	5 µM	COc1ccc(CNc2nc(NCc3ccc(OC)cc3)c3ncn(C4CCC4)c3n2)cc1	–
3 µM	2 µM	COc1ccc(CNc2nc(NCc3ccc(OC)cc3)c3ncn(C4CCCC4)c3n2)cc1	–
